Reference: ChEMBL document CHEMBL1129746, “Structure-based design of HIV protease inhibitors: sulfonamide-containing 5,6-dihydro-4-hydroxy-2-pyrones as non-peptidic inhibitors” (J Med Chem, 1996)

Assays:
[1] = molecular target: Human immunodeficiency virus type 1 protease (Human immunodeficiency virus 1, UniProt Q72874, L33I/L63I/Q7K); experiment: Compound was tested for inhibition of HIV protease triple mutant (Q7K/L33I/L63I)
[2] = test system: Human immunodeficiency virus type 1 protease (Human immunodeficiency virus 1), Q72874 [Q7K,L33I,L63I]
[3] = molecular target: Human immunodeficiency virus type 1 protease (Human immunodeficiency virus 1, UniProt Q72874); experiment: (§1) Tested for inhibition of HIV protease
Method in brief: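 Ki measured against a tandemly linked (single-chain) HIV protease construct, used because the native dimeric enzyme dissociates at low enzyme concentration.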

[4] = molecular target: Human immunodeficiency virus 1; experiment: Tested for antiviral activity in HIV-1 IIIB-infected H9 cells
[5] = molecular target: Human immunodeficiency virus type 1 protease (Human immunodeficiency virus 1) (UniProt Q72874); experiment: as §1
[6] = Oral bioavailability of compound reported after 5 mg/kg i.v. dose in rat; format: ADME, organism-based; conditions: in vivo, 10 mg/kg, in the assay text read “after 10 mg/kg oral dose” for “after 5 mg/kg i.v. dose”
Method in brief: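 Rats given 10 mg/kg orally (n = 9) in 0.01 M sodium hydroxide, pH 10, at 2 mg/g, and 5 mg/kg intravenously (n = 3) in 10% propylene glycol/22.5% hydroxypropyl-β-cyclodextrin. Time-course blood levels compared; F calculated relative to the intravenous dose.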

[7] = Totla clearance of compound reported after 5 mg/kg i.v. dose in rat; format: ADME, organism-based; set-up: dose 5 mg/kg, route intravenous; conditions: in vivo, iv, read-out: CLtotal (converted)
Method in brief: (§2)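 Rats (n = 3) dosed intravenously at 5 mg/kg in 10% propylene glycol with 22.5% (hydroxypropyl)-β-cyclodextrin (2 mg/g formulation). Blood levels followed over time to derive total clearance and steady-state volume.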

[8] = Volume distribution of compound reported after 5 mg/kg i.v. dose in rat; format: ADME, organism-based; set-up: dose 5 mg/kg, route intravenous; conditions: in vivo, iv, read-out: Vss; method in brief: as §2
Cathepsin E = molecular target: T1, Cathepsin E (Homo sapiens, UniProt P14091); experiment: Compound was tested for inhibition human Cathepsin E
T1 sequence (P14091 whole entry): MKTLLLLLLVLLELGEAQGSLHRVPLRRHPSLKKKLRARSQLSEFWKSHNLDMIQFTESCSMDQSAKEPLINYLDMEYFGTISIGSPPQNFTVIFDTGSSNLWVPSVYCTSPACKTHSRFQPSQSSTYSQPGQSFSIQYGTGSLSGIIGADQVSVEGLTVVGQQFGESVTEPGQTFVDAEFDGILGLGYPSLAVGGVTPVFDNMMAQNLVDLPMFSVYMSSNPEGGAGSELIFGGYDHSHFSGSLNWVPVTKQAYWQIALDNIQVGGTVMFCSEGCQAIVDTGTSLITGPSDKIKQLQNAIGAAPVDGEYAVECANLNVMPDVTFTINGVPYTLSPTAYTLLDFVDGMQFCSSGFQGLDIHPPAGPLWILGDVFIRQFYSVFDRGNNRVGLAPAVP

Cathepsin D = Cathepsin D (Homo sapiens, UniProt P07339); experiment: Compound was tested for inhibition human Cathepsin D
Sequence of Cathepsin D (P07339 65-162 limits assumed): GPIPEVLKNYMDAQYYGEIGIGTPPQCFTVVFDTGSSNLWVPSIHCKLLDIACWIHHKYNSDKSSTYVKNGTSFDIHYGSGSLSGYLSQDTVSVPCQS
Sequence of Cathepsin D (P07339 169-412 limits assumed): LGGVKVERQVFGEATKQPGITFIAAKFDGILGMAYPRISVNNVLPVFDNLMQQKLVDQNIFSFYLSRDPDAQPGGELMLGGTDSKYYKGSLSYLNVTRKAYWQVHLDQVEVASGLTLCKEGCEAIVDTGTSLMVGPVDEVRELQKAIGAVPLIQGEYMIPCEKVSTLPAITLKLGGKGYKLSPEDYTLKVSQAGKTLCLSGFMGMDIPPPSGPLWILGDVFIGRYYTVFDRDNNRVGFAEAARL

Pepsin A = Pepsin A (Homo sapiens, UniProt P0DJD9); experiment: Inhibition of human pepsin
Sequence of Pepsin A (P0DJD9 whole entry): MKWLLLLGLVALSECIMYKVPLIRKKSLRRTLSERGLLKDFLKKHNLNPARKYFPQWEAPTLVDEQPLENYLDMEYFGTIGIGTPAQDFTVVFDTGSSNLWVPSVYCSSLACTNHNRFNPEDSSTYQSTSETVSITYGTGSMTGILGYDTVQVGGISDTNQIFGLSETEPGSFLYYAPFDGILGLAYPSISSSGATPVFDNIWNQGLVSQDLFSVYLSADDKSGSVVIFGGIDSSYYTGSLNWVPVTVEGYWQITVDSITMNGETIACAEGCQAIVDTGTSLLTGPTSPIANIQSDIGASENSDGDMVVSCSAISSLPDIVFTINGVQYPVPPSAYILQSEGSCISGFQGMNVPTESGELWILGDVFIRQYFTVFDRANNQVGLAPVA

[9] = molecular target: Human immunodeficiency virus type 1 protease (Human immunodeficiency virus 1) (UniProt Q72874); experiment: Compound was tested for inhibition of HIV protease in AZT Resistant HIV-1 clinical isolates in primary PBMC
Method in brief: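 A panel of 10 AZT-resistant HIV-1 clinical isolates was grown in primary PBMC using a standardized PBMC drug-susceptibility assay.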

in vivo = conditions: rat, plasma, iv, 5 mg/kg

Ki [3]	IC50 [4]	IC90 [5]	SMILES	other results
–	–	–	CCCC1(CCc2ccccc2)CC(=O)C(C(CC)c2cccc(NS(=O)(=O)c3cn(C)cn3)c2)=C(O)O1 (configuration not stated)	IC50 [1]: 500 nM; Ki [1]: 1 nM; IC90 [2]: 900 nM
0.22 nM	–	–	CCC[C@@]1(CCc2ccccc2)CC(=O)C([C@@H](CC)c2cccc(NS(=O)(=O)c3ccc(C(F)(F)F)cn3)c2)=C(O)O1 (stereo in doubt; form 1) [listing 1 of 2 here]	–
0.04 nM	110 nM	890 nM	CCC[C@@]1(CCc2ccccc2)CC(=O)C([C@@H](CC)c2cccc(NS(=O)(=O)c3ccc(C#N)cn3)c2)=C(O)O1	–
0.032 nM	–	–	CCC[C@@]1(CCc2ccccc2)CC(=O)C([C@@H](CC)c2cccc(NS(=O)(=O)c3ccc(C(F)(F)F)cn3)c2)=C(O)O1 (stereo in doubt; form 2) [listing 1 of 2 here]	–
–	–	–	CCC[C@@]1(CCc2ccccc2)CC(O)=C([C@H](CC)c2cccc(NS(=O)(=O)c3ccc(C(F)(F)F)cn3)c2)C(=O)O1	bioavailability [6]: 30%; clearance [7]: 2.83 mL/min/kg; Vd [8]: 0.51 L/kg; Ki (Cathepsin E): 9000 nM; Ki (Cathepsin D): 15000 nM; Ki (Pepsin A): 2000 nM; IC90 [9]: 150 nM; Ki [1]: < 1 nM; half-life (in vivo): 5.4 h
–	3000 nM	–	CCC(Cc1ccccc1)c1cc(O)c(C(CC)c2ccccc2)c(=O)o1 (configuration not stated)	–
0.1 nM	490 nM	1000 nM	CCC[C@]1(CCc2ccccc2)CC(=O)C([C@H](CC)c2cccc(NS(=O)(=O)c3ccc(C#N)cn3)c2)=C(O)O1	–
0.12 nM	> 1000 nM	> 1000 nM	CCC[C@]1(CCc2ccccc2)CC(=O)C([C@@H](CC)c2cccc(NS(=O)(=O)c3ccc(C#N)cn3)c2)=C(O)O1	–
35 nM	–	–	CCCC1(CCc2ccccc2)C=c2oc(=O)c(C(CC)c3ccccc3)c(O)c2=CC1 (configuration not stated)	–
–	–	3000 nM	CCC[C@@]1(CCc2ccccc2)CC(=O)C([C@@H](CC)c2cccc(NS(=O)(=O)c3ccc(C(F)(F)F)cn3)c2)=C(O)O1 (stereo in doubt; form 1) [listing 2 of 2 here]	–
0.018 nM	140 nM	840 nM	CCC[C@]1(CCc2ccccc2)CC(=O)C([C@H](CC)c2cccc(NS(=O)(=O)c3ccc(C(F)(F)F)cn3)c2)=C(O)O1	–
3 nM	–	3000 nM	CCCC1(CCc2ccccc2)CC(=O)C(C(CC)c2cccc(NS(=O)(=O)c3cccc4cccnc34)c2)=C(O)O1 (configuration not stated)	–
17 nM	–	7300 nM	CCCC1(CCc2ccccc2)CC(=O)C(C(CC)c2cccc(NS(=O)(=O)c3ccccc3)c2)=C(O)O1 (configuration not stated)	–
0.007 nM	–	260 nM	CCC[C@@]1(CCc2ccccc2)CC(O)=C([C@H](CC)c2cccc(NS(=O)(=O)c3ccc(C#N)cn3)c2)C(=O)O1	–
–	–	1800 nM	CCC[C@@]1(CCc2ccccc2)CC(=O)C([C@@H](CC)c2cccc(NS(=O)(=O)c3ccc(C(F)(F)F)cn3)c2)=C(O)O1 (stereo in doubt; form 2) [listing 2 of 2 here]	–
6 nM	–	4300 nM	CCCC1(CCc2ccccc2)CC(=O)C(C(CC)c2cccc(NS(=O)(=O)c3ccc(F)cc3)c2)=C(O)O1 (configuration not stated)	–
8 nM	–	4200 nM	CCCC1(CCc2ccccc2)CC(=O)C(C(CC)c2cccc(NS(=O)(=O)c3ccc(C#N)cc3)c2)=C(O)O1 (configuration not stated)	–

SMILES	Ki [3]	IC50 [4]	IC90 [5]	other results
CCC[C@]1(CCc2ccccc2)CC(=O)C([C@@H](CC)c2cccc(NS(=O)(=O)c3cn(C)cn3)c2)=C(O)O1 (stereo in doubt; Vb) [listing 1 of 2 here]	0.06 nM	130 nM	–	–
CCC[C@]1(CCc2ccccc2)CC(=O)C([C@@H](CC)c2cccc(NS(=O)(=O)c3cn(C)cn3)c2)=C(O)O1 (stereo in doubt; Va) [listing 1 of 2 here]	0.12 nM	580 nM	–	–
CCC[C@]1(CCc2ccccc2)CC(=O)C([C@@H](CC)c2cccc(NS(=O)(=O)c3cn(C)cn3)c2)=C(O)O1 (stereo in doubt; Va) [listing 2 of 2 here]	–	–	1000 nM	–
CCC[C@]1(CCc2ccccc2)CC(=O)C([C@@H](CC)c2cccc(NS(=O)(=O)c3cn(C)cn3)c2)=C(O)O1 (stereo in doubt; Vb) [listing 2 of 2 here]	–	–	560 nM	–
CCC[C@]1(CCc2ccccc2)CC(=O)C([C@@H](CC)c2cccc(NS(=O)(=O)c3cn(C)cn3)c2)=C(O)O1 (stereo in doubt; Vc) [listing 1 of 2 here]	–	–	> 1000 nM	–
CCC[C@]1(CCc2ccccc2)CC(=O)C([C@@H](CC)c2cccc(NS(=O)(=O)c3cn(C)cn3)c2)=C(O)O1 (stereo in doubt; Vc) [listing 2 of 2 here]	1 nM	> 1000 nM	–	–
CCC[C@]1(CCc2ccccc2)CC(=O)C([C@@H](CC)c2cccc(NS(=O)(=O)c3cn(C)cn3)c2)=C(O)O1 (stereo in doubt; Vd) [listing 1 of 2 here]	–	–	> 1000 nM	–
CCC[C@]1(CCc2ccccc2)CC(=O)C([C@@H](CC)c2cccc(NS(=O)(=O)c3cn(C)cn3)c2)=C(O)O1 (stereo in doubt; Vd) [listing 2 of 2 here]	0.03 nM	> 1000 nM	–	–
